Usually IC50 stands for the concentration at which inhibition is half-maximal. Low readings indicate inhibition by little substance, high ones a need for much substance.

Experimental findings from ChEMBL document CHEMBL1122623, “Activities of morphinone and N-(cyclopropylmethyl)normorphinone at opioid receptors” (J Med Chem, 1984) are described below.

What all share (type): functional
Assay [1] has as its system Mus musculus. Kind of assay: Mice were intracerebroventricularly injected with 10 nmol and challenged with a 10 mg/kg subcutaneous dose of morphine sulfate; percentage of animals exhibiting analgesia was reported, after 2 hr.
The species named for assay [2] is Mus musculus. Kind of assay: Antagonist activity in mouse vas deferens preparation.
Assay [3] deals with Mus musculus. Kind of assay: analgesic activity by tail-flick procedure, after intracerebroventricular administration in mice; Compound is inactive at 10 nmol/mouse.
The test system of assay [4] is Mus musculus. Kind of assay: Mice were intracerebroventricularly injected with 10 nmol and challenged with a 10 mg/kg subcutaneous dose of morphine sulfate; percentage of animals exhibiting analgesia was reported, after 24 hr.
Assay [5] relates to Mus musculus. Kind of assay: Mice were intracerebroventricularly injected with 10 nmol and challenged with a 10 mg/kg subcutaneous dose of morphine sulfate; percentage of animals exhibiting analgesia was reported, after 0.5 hr.
Assay [6] can be described thus: Irreversible antagonist activity is measured from the ratio of agonist activity (IC50) to that of the control (ethylketazocine). An outline of the steps: (§1)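 Electrically stimulated guinea pig ileum or mouse vas deferens. Tissue is incubated 30 min with 200 nM compound, then washed 20 times. […] Number of experiments is noted.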
The species named for a further assay is Cavia porcellus. Briefly: Agonist activity in guinea pig ileum preparation. In outline:
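Electrically stimulated guinea pig ileum. Agonist IC50 is derived from concentration-response curves, with the number of experiments noted for each. In a separate run, tissue is depleted of functional μ receptors by preincubation with β-FNA before the agonist curve is repeated.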

Assay [7] has as its system Mus musculus. Kind of assay: Analgesic activity by tail-flick procedure, after intracerebroventricular administration in mice. Compound is inactive at 10 nmol/mouse.
A short description of assay [8]: Irreversible antagonist activity is measured from the ratio of agonist activity (IC50) to that of the control (morphine). In outline: as §1
Assay [9] concerns Mus musculus. Kind of assay: Analgesic activity, 30 min after subcutaneous administration of the compound, in mice.

Several values for one entry are separate records, joined by “and”; a condition that tells them apart may be missing. Identical values can stand only once. Activity calls are given as the source filed them. No cut-off for these calls is given here.

With `O=C1C=CC2C3Cc4ccc(O)c5c4C2(CCN3CC2CC2)[C@H]1O5` (some centres not stated), the Dose in the assay on Mus musculus [1] was 60%; in the assay with Mus musculus [4], 67%; with Mus musculus [5], 10%. The 50% inhibitory concentration (IC50) in the assay listed under Mus musculus [2] and in the assay listed under Cavia porcellus was 300 nM each time. In the assay with Mus musculus [3], the ED50 result was “inactive”. Further, the Ratio in assay [6] worked out at 0.82.
As to `CN1CCC23c4c5ccc(O)c4O[C@H]2C(=O)C=CC3C1C5` (some centres not stated), the ED50 in the assay on Mus musculus [7] was determined as 11.1 nM mouse-1. Moreover, the Dose was 80% in the assay with Mus musculus [1] and 67% in the assay on Mus musculus [4]. Besides, the results for the IC50 in the assay filed under Mus musculus [2] and in the assay filed under Cavia porcellus were 47 nM and 108 nM, respectively. Moreover, the Ratio was 0.67 and 0.68 in [8]; 0.92 in assay [6].
Regarding `CCOc1ccc2c(c1)C1(C)CCN(CC3CC3)C(C2=O)C1C` (configuration not stated) [ETHYLKETAZOCINE], in the assay listed under Cavia porcellus, the concentration for half-maximal inhibition (IC50) worked out at 1.6 nM.
Turning to `CC(C)C[C@@H](NC(=O)[C@H](Cc1ccccc1)NC(=O)CNC(=O)[C@@H](C)NC(=O)[C@@H](N)Cc1ccc(O)cc1)C(=O)O` [DADLE], half-maximal inhibition in the assay listed under Mus musculus [2] (IC50) was put at 0.22 nM.
Turning to `CN1CC[C@]23c4c5ccc(O)c4O[C@H]2[C@@H](O)C=C[C@H]3[C@H]1C5` [MORPHINE], the ED50 with Mus musculus [9] is given as 2.8 nM mouse-1.
